The results in this text go back to ChEMBL document CHEMBL3600347, “Syntheses and in Vitro Antiplasmodial Activity of Aminoalkylated Chalcones and Analogues” (J Nat Prod, 2015).

Data set [1] relates to Plasmodium falciparum. Briefly: Antiplasmodial activity chloroquinone-sensitive Plasmodium falciparum NF54 by parasite lactate dehydrogenase assay. The class given is functional, organism-based. The procedure, abridged:
(§1)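 Asexual erythrocytic P. falciparum stages kept in continuous culture (modified Trager–Jensen). Growth inhibition read by parasite lactate dehydrogenase assay (modified Makler). Samples run in triplicate on one or two separate occasions. IC50 from full dose–response curves by nonlinear curve fitting. Chloroquine served as internal standard to monitor conditions.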

The subject of data set [2] is Plasmodium falciparum. Briefly: Antiplasmodial activity chloroquinone-sensitive Plasmodium falciparum D10 by parasite lactate dehydrogenase assay. The class given is functional, organism-based. The procedure, abridged: as §1
For data set [3], the system named is Plasmodium falciparum. Briefly: Antiplasmodial activity chloroquinone-resistant Plasmodium falciparum Dd2 by parasite lactate dehydrogenase assay. Type of data set: functional, organism-based. The procedure, abridged: (§2)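 Asexual erythrocyte-stage P. falciparum kept in continuous culture by a modified Trager–Jensen method. Growth inhibition was read by a modified Makler parasite lactate dehydrogenase assay. Samples were run in triplicate on one or two separate occasions, with chloroquine as internal standard. IC50 was taken from full dose–response curves by nonlinear curve fitting.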

In another data set the test system is CHO. Briefly: Cytotoxicity against CHO cells by MTT assay. Type of data set: cell-based, Cricetulus griseus. A digest of the protocol: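 Chinese hamster ovary cells; viability by MTT assay (modified Mosmann). Samples prepared as for antiplasmodial testing. Emetine reference in every experiment, started at 100 μg/mL and serially diluted 10-fold in complete medium to six concentrations, lowest 0.001 μg/mL. IC50 from dose–response curves.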

Data set [4] in a line: Selectivity index, ratio of IC50 for CHO cells to IC50 for chloroquinone-sensitive Plasmodium falciparum D10. Conditions: hamster, CHO cells versus Plasmodium falciparum D10.
Data set [5] is described as follows: Selectivity index, ratio of IC50 for CHO cells to IC50 for chloroquinone-sensitive Plasmodium falciparum D10. The conditions noted are these: hamster; for selectivity ratio: CHO cells versus Plasmodium falciparum D10, read-out: Ratio IC50; for Ratio IC50: cho. Type of data set: toxicity, cell-based. The procedure, abridged:
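Selectivity index computed as CHO-cell IC50 (MTT) divided by P. falciparum IC50 from the pLDH assay, for a representative subset of compounds.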

For data set [6], the system named is Plasmodium falciparum. Briefly: Resistance index, ratio of IC50 for chloroquinone-resistant Plasmodium falciparum Dd2 to IC50 for chloroquinone-sensitive Plasmodium falciparum D10. The class given is functional.
Data set [7] deals with Plasmodium falciparum. Briefly: Antiplasmodial activity chloroquinone-resistant Plasmodium falciparum K1 by parasite lactate dehydrogenase assay. The class given is functional, organism-based. A digest of the protocol: as §2
The test system of data set [8] is Plasmodium falciparum. Briefly: Resistance index, ratio of IC50 for […] to IC50 for chloroquinone-[…] Plasmodium falciparum K1. Type of data set: functional.

In the data set with Plasmodium falciparum [1] (Plasmodium falciparum, NF54), `c1ccc(CN2CCCCC2)cc1` gave an IC50 above 5 µM.
On the same count and under the same terms, the result for `Oc1ccccc1CN1CCCCC1` reads above 5 µM.
On to `CCc1ccc(C(=O)/C=C/c2ccc(CN3CCCCC3)c(O)c2)cc1`, for which the half-maximal inhibitory concentration (IC50) turned out to be 0.14 µM in the data set with Plasmodium falciparum [2] (Plasmodium falciparum, D10); 0.21 µM with Plasmodium falciparum [3]; 6.59 µM in the data set with CHO (Cricetulus griseus, CHO). Further, in data set [4], the selectivity ratio was determined as 47.
In turn, `Oc1ccc(CCCc2ccc(C(F)(F)F)cc2)cc1CN1CCCCC1` [listing 1 of 2 here] had an IC50 in the data set with Plasmodium falciparum [1] (Plasmodium falciparum, NF54) of 0.28 µM.
Regarding `CCc1ccc(CCCc2ccc(CN3CCCCC3)c(O)c2)cc1` [listing 1 of 2 here], half-maximal inhibition with Plasmodium falciparum [1] (IC50) required 0.06 µM.
On to `NC(=O)c1ccc(CCCc2ccccc2)cc1`, for which the IC50 in the data set on Plasmodium falciparum [1] (Plasmodium falciparum, NF54) is above 4 µM.
The compound `CC(C)Nc1ccc(CCCc2cccc(O)c2)cc1` yielded an IC50 in the data set with Plasmodium falciparum [1] (Plasmodium falciparum, NF54) above 3 µM.
Take `Oc1cc(CCCc2ccc(CCCc3ccc(CN4CCCCC4)c(O)c3)cc2)ccc1CN1CCCCC1`: the concentration for half-maximal inhibition (IC50) with Plasmodium falciparum [1] (Plasmodium falciparum, NF54) came to 0.06 µM.
In the case of `Cc1ccc(S(=O)(=O)Oc2cc(CCCc3ccc(F)cc3)ccc2CN2CCCCC2)cc1`, the 50% inhibitory concentration (IC50) with Plasmodium falciparum [1] (Plasmodium falciparum, NF54) was above 2 µM.
Still for that read-out and setting: the result for `Oc1cc(CCCc2ccc3ccccc3c2)ccc1CN1CCCCC1` reads 0.04 µM.
`COc1ccc(C(=O)/C=C/c2cccc(O)c2)cc1` showed an IC50 with Plasmodium falciparum [2] (Plasmodium falciparum, D10) of 11.3 µM.
Regarding `COc1ccc(C(=O)/C=C/c2ccc(CN3CCCCC3)c(O)c2)cc1`, the IC50 in the data set with Plasmodium falciparum [2] (Plasmodium falciparum, D10) worked out at 0.83 µM; in the data set on CHO (Cricetulus griseus, CHO), 197 µM. The selectivity ratio in data set [5] amounted to 237.
`O=C(/C=C/c1ccc(CN2CCCC2)c(O)c1)c1ccccc1` registered an IC50 in the data set with Plasmodium falciparum [2] (Plasmodium falciparum, D10) of 6.54 µM.
Same read-out and setting: the result for `COc1ccc(C(=O)/C=C/c2cc(CN3CCCCC3)c(O)c(OC)c2)cc1` reads 2.81 µM.
On the same count and under the same terms, the result for `COc1ccc(C(=O)/C=C/c2ccc(CN3CCOCC3)c(O)c2)cc1` reads 4.9 µM.
On the same count and under the same terms, to `COc1ccc(C(=O)/C=C/c2ccc(O)c(CN3CCN(C)CC3)c2)cc1` belongs 3.77 µM; to `COc1ccc(C(=O)/C=C/c2ccc(CN3CCCC3)c(O)c2)cc1`, 5.75 µM.
Compound `CCN1CCN(Cc2ccc(/C=C/C(=O)c3ccc(OC)cc3)cc2O)CC1` gave a half-maximal inhibitory concentration (IC50) in the data set on Plasmodium falciparum [2] (Plasmodium falciparum, D10) of 2.74 µM.
The same measure, in the same setting: the result for `COc1ccc(C(=O)/C=C/c2ccc(CN(C)C)c(O)c2)cc1` reads 2.52 µM.
The same measure, in the same setting: the result for `COc1ccc(C(=O)/C=C/c2ccc(O)c(CN(C)C)c2)cc1` reads above 3 µM.
`O=C(/C=C/c1ccc(O)c(CN2CCCCC2)c1)c1ccc(C(F)(F)F)cc1`: the IC50 in the data set on Plasmodium falciparum [2] (Plasmodium falciparum, D10) worked out at 0.17 µM; in the data set on Plasmodium falciparum [3] it was 0.2 µM; with CHO (Cricetulus griseus, CHO), 8.22 µM. Also, the selectivity ratio in data set [5] was found to be 49.
In the same order, the values of `O=C(/C=C/c1ccc(CN2CCCCC2)c(O)c1)c1ccc(Br)cc1` are 0.15 µM, 0.21 µM, 7.27 µM and 50.
In the same order, the values of `O=C(/C=C/c1ccc(CN2CCCCC2)c(O)c1)c1ccc(F)cc1` are 0.1 µM, 0.71 µM, 77.2 µM and 796.
As to `O=C(/C=C/c1ccc(CN2CCCCC2)c(O)c1)c1ccccn1`, half-maximal inhibition in the data set on Plasmodium falciparum [2] (Plasmodium falciparum, D10) (IC50) was put at 1.37 µM.
Same read-out and setting: the result for `O=C(/C=C/c1ccc(CN2CCCCC2)c(O)c1)c1ccc[nH]1` reads 2.42 µM.
With `O=C(/C=C/c1ccc(CN2CCCCC2)c(O)c1)c1cccs1`, inhibition with Plasmodium falciparum [2] (Plasmodium falciparum, D10) was half-maximal at 2.73 µM (IC50).
As to `Cc1ccc(C(=O)/C=C/c2ccc(CN3CCCCC3)c(O)c2)cc1`, the IC50 in the data set with Plasmodium falciparum [2] (Plasmodium falciparum, D10) is above 3 µM.
In the case of `O=C(CCc1ccc(CN2CCCCC2)c(O)c1)c1ccc(F)cc1`, it took 0.26 µM to reach half-maximal inhibition in the data set on Plasmodium falciparum [1] (Plasmodium falciparum, NF54) (IC50).
Turning to `O=C(CCc1ccc(CN2CCCCC2)c(O)c1)c1cccs1`, the IC50 stood at 0.19 µM in the data set with Plasmodium falciparum [2] (Plasmodium falciparum, D10); 0.27 µM in the data set with Plasmodium falciparum [3]; 168 µM in the data set with CHO (Cricetulus griseus, CHO). Further, the selectivity ratio in data set [5] was determined as 895.
In the data set with Plasmodium falciparum [2] (Plasmodium falciparum, D10), `O=C(CCc1ccc(CN2CCCCC2)c(O)c1)c1ccc[nH]1` had an IC50 above 3 µM.
The same measure, in the same setting: to `COc1ccc(CCCc2cccc(O)c2)cc1` belongs above 30 µM.
Take `COc1ccc(CCCc2ccc(CN3CCCCC3)c(O)c2)cc1`: the IC50 is 0.21 µM in the data set with Plasmodium falciparum [2] and 69.8 µM with CHO (cho). Also, the “Ratio IC50” value in data set [5] was determined as 332.
As for `COc1ccc(CCCc2cc(O)c(CN3CCCCC3)cc2CN2CCCCC2)cc1`, the IC50 in the data set on Plasmodium falciparum [2] (Plasmodium falciparum, D10) stood at 0.06 µM; with Plasmodium falciparum [3] it was 0.08 µM; in the data set with CHO (Cricetulus griseus, CHO) it was 200 µM. Moreover, the “Ratio IC50” value in the data set on Plasmodium falciparum [6] was 1.47. Besides, the selectivity ratio in data set [5] came out at 3510.
In the case of `Oc1ccc(CCCc2ccc(C(F)(F)F)cc2)cc1CN1CCCCC1` [listing 2 of 2 here], the half-inhibitory concentration (IC50) in the data set on Plasmodium falciparum [2] (Plasmodium falciparum, D10) is 0.01 µM; with Plasmodium falciparum [3] it was 0.03 µM. The “Ratio IC50” value in the data set with Plasmodium falciparum [6] worked out at 5.8.
With `Oc1cc(CCCc2ccc(F)cc2)ccc1CN1CCCCC1`, in the data set on Plasmodium falciparum [2], half-maximal inhibition (IC50) was put at 0.07 µM.
For `Cc1ccc(CCCc2ccc(CN3CCCCC3)c(O)c2)cc1`, the 50% inhibitory concentration (IC50) with Plasmodium falciparum [2] (Plasmodium falciparum, D10) came to 0.09 µM; with Plasmodium falciparum [3], 0.27 µM; with CHO (Cricetulus griseus, CHO) it was 4.95 µM. In addition, in the data set on Plasmodium falciparum [6], the “Ratio IC50” value was determined as 3.06. In data set [5], the selectivity ratio stood at 56.
Turning to `CCc1ccc(CCCc2ccc(CN3CCCCC3)c(O)c2)cc1` [listing 2 of 2 here], the IC50 is 0.18 µM in the data set with Plasmodium falciparum [1] and 25.2 µM in the data set with CHO (Cricetulus griseus, CHO). Besides, in data set [4], the selectivity ratio came out at 138.
Regarding `Oc1cc(CCCc2cccs2)ccc1CN1CCCCC1`, the half-maximal inhibitory concentration (IC50) is 0.05 µM with Plasmodium falciparum [1] (Plasmodium falciparum, NF54) and 0.02 µM in the data set on Plasmodium falciparum [7]. Also, the “Ratio IC50” value in the data set on Plasmodium falciparum [8] was 0.48.
For the compound `CC(C)Nc1ccc(CCCc2ccc(CN3CCCCC3)c(O)c2)cc1`, the IC50 in the data set with Plasmodium falciparum [1] (Plasmodium falciparum, NF54) is 0.18 µM.
In the data set with Plasmodium falciparum [1] (Plasmodium falciparum, NF54), `Oc1ccc(CCCc2ccccc2)cc1CN1CCCCC1` had an IC50 of 0.06 µM.
`Oc1cc(CCCc2ccccc2)ccc1CN1CCCCC1`: in the data set with Plasmodium falciparum [1] (Plasmodium falciparum, NF54), half-maximal inhibition (IC50) required 0.14 µM.
Same read-out and setting: the result for `Oc1cc(CCCc2ccccc2)ccc1CN1CCNCC1` reads 2.81 µM; that for `CN1CCN(Cc2ccc(CCCc3ccccc3)cc2O)CC1`, 0.79 µM.
Still for that read-out and setting: the result for `CCN1CCN(Cc2ccc(CCCc3ccccc3)cc2O)CC1` reads 0.41 µM; that for `Oc1cc(CCCc2ccccc2)ccc1CN1CCCC1`, 0.04 µM; that for `Oc1cc(CCCc2ccccc2)ccc1CN1CCOCC1`, 0.75 µM.
Compound `CN(C)Cc1ccc(CCCc2ccccc2)cc1O` had a 50% inhibitory concentration (IC50) in the data set on Plasmodium falciparum [1] (Plasmodium falciparum, NF54) of 0.09 µM.
With `COc1ccc(CCCc2ccc(CN3CCCCC3)c(O)c2)cc1.Cl`, the concentration for half-maximal inhibition (IC50) was 0.07 µM with Plasmodium falciparum [2], 0.07 µM in the data set with Plasmodium falciparum [3] and 211 µM in the data set with CHO (cho). The “Ratio IC50” value in the data set with Plasmodium falciparum [6] was determined as 1; in data set [5], 3063.
As to `Cl.Oc1cc(CCCc2ccc(F)cc2)ccc1CN1CCCCC1`, the IC50 in the data set with Plasmodium falciparum [2] stood at 0.03 µM; in the data set with Plasmodium falciparum [3], 0.02 µM; in the data set with CHO (Cricetulus griseus, CHO) it was 163 µM. Besides, the “Ratio IC50” value in the data set on Plasmodium falciparum [6] is 0.79. Besides, the selectivity ratio in data set [5] was found to be 5830.
As to `Cl.Oc1cc(CCCc2ccccc2)ccc1CN1CCCCC1`, the concentration for half-maximal inhibition (IC50) in the data set on Plasmodium falciparum [2] (Plasmodium falciparum, D10) was 0.02 µM; in the data set with Plasmodium falciparum [3], 0.03 µM; in the data set on CHO (Cricetulus griseus, CHO), 162 µM. The “Ratio IC50” value in the data set with Plasmodium falciparum [6] is on record as 1.35. Besides, in data set [5], the selectivity ratio came out at 7030.
Regarding `CCc1ccc(CN2CCCCC2)c(O)c1`, in the data set with Plasmodium falciparum [1] (Plasmodium falciparum, NF54), the concentration for half-maximal inhibition (IC50) was 1.04 µM.
Still for that read-out and setting: to `CC(=O)CCc1ccc(CN2CCCCC2)c(O)c1` belongs 1.71 µM; to `Oc1cc(CCc2ccccc2)ccc1CN1CCCCC1`, 0.12 µM.
The same measure, in the same setting: to `Oc1cc(CCCc2ccc(-c3ccccc3)cc2)ccc1CN1CCCCC1` belongs 0.08 µM.
With `O=C(/C=C/c1cccc(O)c1)c1ccccc1` [3-HYDROXY CHALCONE], half-maximal inhibition with Plasmodium falciparum [2] (Plasmodium falciparum, D10) (IC50) was put at 15.7 µM.
`CC[C@H]1CN2CCc3cc(OC)c(OC)cc3[C@@H]2C[C@@H]1C[C@H]1NCCc2cc(OC)c(OC)cc21` [EMETINE] had an IC50 in the data set with CHO (Cricetulus griseus, CHO) of 0.03 µM.
